# From PubChem BioAssay
# Ecoli WT expand: E. coli BW25113 growth inhibition, expanded screen; OD600 absorbance; growth inhibition, % at 100 µM; actives 0.15% (n = 98,000); AID 710;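 active = growth inhibition above about 50% at one test dose, limit read from the data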;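 also: growth measured after 20 h incubation at 37 °C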
# PLAP act: activates human placental alkaline phosphatase | P05187 | purified PLAP enzyme, luminescent substrate read-out; active compounds read high | activation fold at 20 µM | actives 1.2% (n = 96,000) | AID 696; in the data active = activation fold above about 2
# Target sequence (P05187 whole entry, looked up): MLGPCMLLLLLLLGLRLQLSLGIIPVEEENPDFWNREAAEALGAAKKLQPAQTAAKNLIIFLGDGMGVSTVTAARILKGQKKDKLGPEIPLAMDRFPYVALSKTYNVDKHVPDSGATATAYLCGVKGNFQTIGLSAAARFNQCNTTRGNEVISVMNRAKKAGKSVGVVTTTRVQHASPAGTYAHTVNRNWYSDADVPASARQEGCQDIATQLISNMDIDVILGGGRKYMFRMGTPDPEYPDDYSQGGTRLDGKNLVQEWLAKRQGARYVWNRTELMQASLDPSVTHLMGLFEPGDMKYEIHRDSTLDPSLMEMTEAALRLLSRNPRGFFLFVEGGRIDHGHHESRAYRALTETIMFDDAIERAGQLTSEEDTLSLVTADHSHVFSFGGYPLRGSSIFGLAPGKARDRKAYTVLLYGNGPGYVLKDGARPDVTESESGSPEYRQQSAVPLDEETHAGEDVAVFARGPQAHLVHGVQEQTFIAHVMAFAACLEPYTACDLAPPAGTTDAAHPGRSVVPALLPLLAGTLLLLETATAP
# PostGolgi ctrl: yeast control strain growth, post-Golgi counter-screen; efflux-deficient yeast background strain, growth absorbance A615, 16 h; inhibition, % at 10 µM; actives 5% (n = 98,000)
# PostGolgi yeast: growth inhibition of a yeast mutant, post-Golgi transport screen; post-Golgi transport phenotypic cell assay; actives 0.9% (n = 98,000); inhibition, % at 10 µM; AID 739;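 also: yeast cells grown in 1536-well plates; yeast grown about 18 h at 30C before absorbance read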
# Ecoli tolC: E. coli tolC mutant growth inhibition | E. coli BW25113 tolC mutant growth, OD615 | actives 2.2% (n = 65,000) | growth inhibition, % at 10 µM (by protocol) | AID 573;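 active = growth inhibition at or above a cutoff equal to the mean over every tested compound plus 3 SD, cut at about 60% in these data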;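 also: growth measured after 20 h incubation at 37 °C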
#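 System: E. coli ΔtolC::kan strain BW25113; Buffer or medium: LB broth supplemented with 50 µg/mL kanamycin; Compound: 10 µM final, single dose; Incubation: bacterial growth with compound for 20 h at 37 °C; Signal: A615 absorbance measurement; Evaluation: growth inhibition in percent.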
# The depositor's hits bear a star; . = no result shown. Shown are actives, neighbours in structure and some others; about 7.2% of the full set was active somewhere. Rule as the data show it, unless noted: active = inhibition above about 30%; inactive = the rest.
SMILES,Ecoli WT expand,PLAP act,PostGolgi ctrl,PostGolgi yeast,Ecoli tolC
CCOC(=O)c1c(NC(=O)C(C)N2CCN(C(=O)c3ccco3)CC2)sc2c1CCCC2 (stereo not drawn),6,1.9,13,-6,.
Cc1ccc(O)c(C2=NNC(O)(C(F)(F)F)C2)c1 (stereo not drawn),32,2.2*,17,-6,.
c1ccc(-c2ccc(Oc3cc(N4CCOCC4)nc(-c4ccccc4)n3)cc2)cc1,-13,0.8,2,-1,.
Cc1ccccc1N(C(=O)c1cccs1)c1nc2ccccc2s1,-21,1,35*,1,.
CCCCn1c2nc3ccccc3nc2c2c(=O)n(CC(C)C)cnc21,.,.,.,.,12
Cc1cc(S(=O)(=O)N2CCN(c3c(C)cccc3C)CC2)ccc1F,-23,1.2,14,6,47
COC(=O)c1ccc(NC(=O)CSCc2ccccc2C)cc1,3,0.9,4,1,.
COc1cc(NS(=O)(=O)c2ccc(C)c(C)c2)c(OC)cc1Cl,-12,1.4,47*,-7,.
O=C(OC1CCN(c2ncc(C(F)(F)F)cc2Cl)CC1)c1ccc(Cl)cc1,-4,1.1,1,5,.
Cc1nc2sc(C(c3cccs3)N3CCN(c4cccc(Cl)c4)CC3)c(O)n2n1 (stereo not drawn),-1,.,48*,-1,21
O=c1c2c3c(sc2nc2n1CCCCC2)CCCCC3,-1,1.1,21,-31,30
CC(=O)NC1C(c2nc3ccccc3s2)=C(c2ccccc2)C(=O)N1c1ccc(C)cc1 (stereo not drawn),-7,1.1,14,64*,.
COc1ccc(NC(=O)C2C(=O)NC3(C)CC2c2ccccc2O3)cc1 (stereo not drawn),-1,0.9,8,11,-14
COc1ccc(CN2C(=O)c3ccccc3C(/C=N\OCc3ccc(C)cc3)C2=O)cc1 (stereo not drawn),3,1.4,4,-4,.
CCc1ccc(C(=O)/C=C/c2ccc([N+](=O)[O-])o2)cc1,11,0.9,10,63*,.
Cc1cccc(-n2c(C)n[nH]c2=S)c1,1,1,2,-2,.
O=C(NC1CCCCC1)c1ccc(Cn2cc(Br)cn2)o1,6,0.9,14,-6,-3
CCCNC(=O)C1CCN(S(=O)(=O)c2ccc(Br)cc2)CC1,.,.,.,.,-3
COc1ccc(-c2nnc(-c3cccs3)o2)cc1OC,0,0.9,1,-2,20
Cc1c(NC2=C(Cl)C(=O)N(c3ccccc3)C2=O)c(=O)n(-c2ccccc2)n1C,4,1.7,31*,7,-5
COC(=O)c1[nH]c2ccccc2c1NC(=O)CN1CCN(c2cccc(OC)c2)C(C)C1 (stereo not drawn),-28,1.6,15,-4,77*
Cc1ccc2oc(=O)c3cnn(CC(=O)N4CCCc5ccccc54)c3c2c1,0,0.9,12,-8,1
N/C(Cc1ccc([N+](=O)[O-])cc1)=N\OC(=O)C(c1ccccc1)c1ccccc1,-3,0.8,33*,-10,.
Brc1ccc2c(c1)OCCOCCOc1cc(Br)ccc1OCCOCCOCCO2,-15,1.4,68*,0,.
CC(C)(C)C(=O)/C=C(N)/C=C/c1ccccc1,12,1,33*,-2,19
SMILES,Ecoli WT expand,PLAP act,PostGolgi ctrl,PostGolgi yeast,Ecoli tolC
Cc1sc(NC(=O)C2CCCCC2C(=O)O)c(C(N)=O)c1-c1ccccc1 (stereo not drawn),-2,1,-1,2,.
COC(=O)Nc1ccc(OCc2ccccc2)cc1,3,1,4,14,-6
COc1cccc(C2/C(=C(/O)c3ccncc3)C(=O)C(=O)N2CCCN2CCOCC2)c1OC (stereo not drawn),.,.,.,.,-27
Brc1ccccc1-c1nnc(COc2cccc3cccnc23)o1,1,1.5,33*,9,.
COC(=O)c1c(NC(NC(=O)C(C)(C)C)C(Cl)(Cl)Cl)sc2c1CCC2 (stereo not drawn),0,1.1,51*,-2,.
O=P(OC1CCCCC1)(OC1CCCCC1)C(O)c1c(Cl)cccc1Cl (stereo not drawn),-3,0.9,36*,-3,.
Cc1[nH]c2ccccc2c1C1(O)C(=O)N(Cc2ccc3c(c2)OCO3)c2ccccc21 (stereo not drawn),1,1.3,31*,5,47
CCn1c(CNC(=O)c2cccs2)nnc1SCC(=O)NCCc1ccccc1,7,1.3,31*,3,-9
COc1cccc(-c2csc(N3CCN(C(=O)Nc4ccccc4OC)CC3)n2)c1,-9,.,6,-8,27
CCn1ncc(/C=N/NS(=O)(=O)c2ccc(Cl)cc2)c1C,13,1,-3,-2,.
COc1ccc(CN(C(=O)CSc2nnc(-c3ccc(F)cc3)o2)c2ccc(F)cc2)cc1,-22,1.1,38*,5,27
CCOc1ccc(NC2c3ccccc3C(=O)N2Cc2ccc3c(c2)OCO3)cc1 (stereo not drawn),-22,1.3,31*,-3,.
COc1ccc(Nc2nc(N)nc(COc3ccc(OC)cc3)n2)cc1,-5,1,4,-1,.
Brc1ccc(CSc2ncnc3nc[nH]c23)cc1,8,1.7,20,-12,15
CCc1c(C(=O)Nc2ccncc2)csc1C,5,0.8,21,14,-3
Cc1ccc(C)c(NS(=O)(=O)c2cc(C(=O)Nc3ccccc3-c3ccccc3)ccc2Cl)c1,-18,1.1,13,-4,.
Nc1ncnc2nc(SCCc3ccccc3)[nH]c12,.,2*,.,.,2
COc1cccc(C(=O)Nc2ccc(N3CCN(Cc4ccccc4)CC3)cc2)c1,1,0.9,-2,4,.
Cc1nn2c(c1-c1ccccc1)NC1=C(C(=O)CCC1)C2c1cccnc1 (stereo not drawn),.,.,.,.,-10
O=C(OCC(=O)N1CCN(C(=O)c2ccco2)CC1)c1ccccc1OCc1ccc(Cl)cc1,-16,1.6,42*,7,22
C/C(=N\NC(=O)c1c[nH]c2ccccc12)c1ccc(C)o1,5,2.6*,22,0,.
CC(O)c1c(OCc2ccccc2)ncnc1OCc1ccccc1 (stereo not drawn),5,1.1,20,4,66*
CCCCSc1nc(C)cc(C)c1S(=O)(=O)c1ccccc1C,2,0.8,14,0,.
CCN(CCCNC(=O)CN1C(=O)COc2ccccc21)c1ccccc1,-5,1,0,3,12
Cc1ccc2[nH]c(-c3cccc(N)c3)cc2c1,17,0.9,5,-11,20
SMILES,Ecoli WT expand,PLAP act,PostGolgi ctrl,PostGolgi yeast,Ecoli tolC
Cc1cccc(-c2noc(CN(C(=O)c3ccc(Br)o3)C(C)C)n2)c1,-11,1.1,33*,-2,63*
CCOC(=O)N1CCN(c2c(F)cc3[nH]c(=S)[nH]c3c2Br)CC1,3,1.2,33*,1,30
CCOc1ccc(-n2c(N)c(C(=O)NCc3cccnc3)sc2=S)cc1,-3,1.1,32*,-7,.
O=C(Nc1ncnc2c1ncn2C1OC(COC(=O)c2ccccc2)C(F)C1O)c1ccccc1 (stereo not drawn),-1,1.6,2,-1,5
O=C(c1cc(-c2ccccc2)on1)N1CCN(Cc2ccc3c(c2)OCO3)CC1,-10,1.2,15,13,66*
O=c1c2c(n3cnnc3n1-c1ccccc1)-c1ccccc1CC21CCCCC1,-2,1.2,20,13,.
O=C(CCC(=O)NNC(=O)Nc1ccc(Cl)cc1)NCc1ccccc1,1,1,-1,-1,.
